# FLuc inh counter: counter-screen for luciferase assay inhibitors: firefly luciferase inhibition. ATPLite firefly luciferase biochemical luminescence, 10 min. inhibition, % at 10 µM. AID 1006. 1.5% of 200,000 active. P08659;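 active means inhibition above about 50% when tested at 10 µM, limit read from the data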
# Target sequence (P08659 whole entry, looked up): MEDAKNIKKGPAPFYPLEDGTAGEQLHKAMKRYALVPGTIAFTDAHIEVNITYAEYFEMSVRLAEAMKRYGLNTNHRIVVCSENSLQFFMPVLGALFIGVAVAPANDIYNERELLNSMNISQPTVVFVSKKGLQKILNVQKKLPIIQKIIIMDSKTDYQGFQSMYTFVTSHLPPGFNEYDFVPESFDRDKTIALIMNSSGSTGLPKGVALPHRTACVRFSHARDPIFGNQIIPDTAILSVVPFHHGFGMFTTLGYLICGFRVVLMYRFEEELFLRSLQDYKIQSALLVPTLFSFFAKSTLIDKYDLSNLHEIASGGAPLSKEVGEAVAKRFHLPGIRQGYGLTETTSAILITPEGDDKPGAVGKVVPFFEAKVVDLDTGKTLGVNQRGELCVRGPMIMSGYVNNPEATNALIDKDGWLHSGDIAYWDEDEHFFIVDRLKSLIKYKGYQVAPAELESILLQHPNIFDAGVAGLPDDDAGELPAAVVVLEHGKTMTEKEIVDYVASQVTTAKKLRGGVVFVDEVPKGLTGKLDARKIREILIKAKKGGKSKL
# NF-kB neuron act: compounds increasing NF-kB expression in human neuronal cells; AID 1239; fold change at 12.5 µM; 1.6% of 190,000 active; NF-kB reporter expression; stronger effect = higher value; in the data active means fold change above about 3.3
# FLuc stim CS: firefly luciferase counter-screen for stimulation assays. activation factor at 10 µM. 200,000 tested, under 10 active. ATPlite luciferase biochemical, luminescence, 10 min; 0 = ATP-free wells, 1 = DMSO control. P08659. AID 1027;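 active means luciferase activation factor, scaled between plate controls, of at least 2 with compound at 10 µM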
#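 Assay system: Luciferase/luciferin detection reagent, cell-free biochemical luciferase assay / Read-out: luciferase activation / Benchmarks: No-ATP low control, compound-free enzyme-plus-ATP high control / Medium: PBS buffer for ATP / Detection: luminescence measurement of luciferase light output / Schedule: 10 min at ambient temperature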
# APP 5'UTR act: APP 5'UTR luciferase reporter activation. SH-SY5Y APP 5'UTR luciferase reporter, luminescence; zero percent = DMSO vehicle wells. activation, % at 2 µM. 1% of 190,000 active;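 active means activation above a set limit, based on mean plus 3 SD of controls, cut at about 140% in these data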
# SDO1 yeast rescue: restores growth of sdo1-depleted yeast; z-score at 10 µM; 0.21% of 140,000 active; S. cerevisiae sdo1-depleted JHY4D growth rescue, OD600 30 h; stronger effect = higher value; pdr5 snq2 efflux-pump mutant strain;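 active means z-score above 3 at both the 24 hr and the 30 hr optical density reads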;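 further: z-score against mean and SD of all compound wells on the same plate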
# STAT1 act: activators of IFN-gamma induced STAT1 signaling | 2.6% of 200,000 active | activation (% of control), % at 5.5 µM | NIH 3T3 STAT1-luciferase reporter, luminescence; 100% = IFN-gamma alone, no compound;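 active means activation above the screen-wide mean activation plus 3 SD, cut at about 130% in these data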;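 further: raw ratio to IFN-gamma control signal so 100% means no change and 0% no light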
# Active calls of the source: *; / = no result given; [ ] = remark or other dose. The list is not random: actives were taken first. Their share in the collection is about 4.3%.
SMILES,FLuc inh counter,NF-kB neuron act,FLuc stim CS,APP 5'UTR act,SDO1 yeast rescue,STAT1 act
Clc1ccc(-n2nnnc2SCc2c(-c3ccccc3)nc3sccn23)cc1,-12,0.98,1.1,6,-0.06,101
CCCNC(=O)Nc1ccc(NC(C)=O)cc1,-4,1.6,1,2,/,104
S=C(Nc1ccccc1Cl)N1CCCCCC1,-7,1.6,1.1,6,/,109
CC(=O)/C=C1\SC(CC(=O)O)C(=O)N1c1ccccc1 (configuration not stated),-1,1.1,1,-5,-0.06,101
COc1ccc(C/C(C)=N/NC(=S)Nc2ccccc2F)cc1,14,0.72,0.9,176*,/,126
O=C1c2ccccc2C(=O)C1c1ccc2ccccc2n1,91*,1.2,0.1,129,-0.8,125
c1ccc2c(-c3csc(-c4ccncc4)n3)c[nH]c2c1,20,2.2,0.8,31,/,147*
COC(=O)CCCCC1SCC(NC(=O)c2ccccc2)C1=O (configuration not stated),-5,1.2,1,-9,/,98
O=C(O)c1ccc(CS(=O)(=O)c2cccc(C(F)(F)F)c2)o1,-8,1,1.1,1,0.56[9.2 µM],105
O=C1C2C3CCC(C3)C2C(=O)N1Cc1ccco1 (configuration not stated),-3,1,1,2,0.31,108
COc1ccc2c(c1)CC/C(=C/c1ccco1)C2=O,81*,8.1*,0.2,181*,-0.34,133*
CCOC(=O)c1cc2c(s1)-c1ccccc1CC2,4,1.9,1,41,-0.54,131*
CCOc1cnc(-c2ccc(OC)cc2)o1,26,1.6,0.7,44,0.71,135*
Cc1ccccc1OCc1csc(N)n1,-2,1.2,1,-2,/,104
Cc1cc(C(=O)CSc2nnc(N)s2)c(C)n1Cc1ccco1,80*,4.1*,0.2,235*,/,85
Cc1cc(OCCCC(=O)NC2=NCCS2)ccc1Cl,-5,0.98,1.1,-2,-0.63,93
Cn1c(N=Nc2ccc(N3CCOCC3)cc2)[n+](C)c2ccccc21,59*,0.6,0.4,37,/,120
Cc1csc(NC(=O)c2cc3c(C)nn(Cc4ccccc4Cl)c3s2)n1,-7,0.64,1.1,-1,-1.1,90
Cc1cccc(-n2cnc3cc(C(=O)N4CCc5ccccc54)ccc32)c1,-2,1.1,1,-7,-1.7,100
CCc1ccc(C(=O)COC(=O)c2n[nH]c3ccccc23)cc1,63*,5.5*,0.4,100,/,124
Cc1cc(-c2c(C)[nH]n(-c3ccccc3)c2=O)n[nH]1,-1,0.92,1,17,/,104
Cc1nnc(SCC(=O)N(C)C2CCCCC2)s1,-1,1.3,1,16,/,106
COc1ccc(/C(N)=N/OC(=O)CCc2ccccc2)cc1OC,-2,1.1,1,-9,/,125
CN=Cc1sc2ccccc2c1O,3,1.1,1,31,0.85,101
CSc1nc2sc(-c3ccccc3)cc2c(=O)n1N,34,2,0.7,2,-0.82,138*
SMILES,FLuc inh counter,NF-kB neuron act,FLuc stim CS,APP 5'UTR act,SDO1 yeast rescue,STAT1 act
S=C(c1ccc(-c2ccc(Cl)cc2Cl)o1)N1CCCCC1,33,3.9*,0.7,46,-0.93,144*
c1ccc2c(-c3nc(-c4ccncc4)no3)cccc2c1,-4,2.2,1,36,-2.1,129*
COc1ccc(CNC(=O)C2CCCN(c3nccc(C)n3)C2)cc1 (configuration not stated),-1,1.1,1,9,-0.03,100
Nc1nc(CN2CCCCCC2)nc(Nc2ccccc2)n1,-6,0.74,1.1,10,0.51,98
Cc1ccc(N=C/C(C(=O)C(F)(F)F)=C(\O)c2cccs2)cc1,43,2.7,0.6,190*,-0.47,51
COCC(C)NCc1cccc(C)c1 (configuration not stated),-6,1.5,1.1,-5,-0.2,102
CC(C)(C)c1ccc(C(=O)/C=C2\NC(=O)CS2)cc1,89*,6.6*,0.1,119,0.16,121
COCCn1c(SCC(=O)Nc2sc(C)c(C)c2C#N)nnc1-c1ccc(OC)cc1,-4,0.96,1,8,-1.1,99
CC(C)CC(=O)Nc1ccc(C(=O)Nc2cccc(O)c2)cc1,22,2,0.8,68,/,132*
CCn1cc(/C=C/C(=O)c2ccc(O)cc2)c(C)n1,90*,3.6*,0.1,73,/,117
CCSc1nc2c([nH]c3ccccc32)c(=O)n1C,1,1,1,-1,0.38,102
Cc1cccc(N2CCN(S(=O)(=O)c3ccc4c(c3)CCN4C(=O)CCC(=O)O)CC2C)c1 (configuration not stated),-8,1.2,1.1,0,-0.29,98
COc1ccc(C(=O)C[n+]2cn(C(F)F)c3ccccc32)c(F)c1,-1,1.5,1,-4,/,130*
O=C1CC(/C=C/c2ccccc2)=Nc2ccccc2N1,30,4*,0.7,128,/,142*
Cc1cc(N/N=C/c2ccc(O)cc2O)nc(-c2ccccc2O)n1,64*,0.69,0.4,-56,-1.3,121
COc1ccccc1NC(=O)CC1S/C(=N/N=C2\CCCc3ccccc32)NC1=O (configuration not stated),-8,/,1.1,-12,/,104
Cc1cnc(C(=O)Nc2ccc(N3CCCCC3)cc2)cn1,55*,2.8,0.5,142*,/,135*
CC(C)(C)c1ccc(OCC(=O)N2CCCCCC2)c(Br)c1,0,1,1,19,/,134*
O=C(CSc1nnc(-c2cccs2)o1)Nc1cccc(S(=O)(=O)N2CCCCC2)c1,-1,1.3,1,16,0.77,98
Cc1ccc(S(=O)(=O)NC2CCCCC2)c(C)c1NS(C)(=O)=O,-4,1.2,1,22,/,104
NC(=O)c1cccnc1Nc1ccccc1Cl,1,1.3,1,6,0.01,96
COc1cccc(C(=O)COC(=O)c2ccc(NC(C)=O)cc2)c1,0,1,1,-4,2.2,110
Cc1sc2ncnc(SCC(=O)Nc3nc(-c4ccc(F)c(F)c4)cs3)c2c1C,-4,/,1,10,/,94
O=[N+]([O-])c1ccc(C2OCCO2)cc1CS(=O)(=O)c1ccccc1,1,1.1,1,18,/,100

# Source: PubChem BioAssay
